This note sets out measurements from ChEMBL document CHEMBL4732051, “The discovery of potent small molecule activators of human STING” (Eur J Med Chem, 2021).

Data set [1] deals with Stimulator of interferon genes protein (Homo sapiens, UniProt Q86WV6). Nature of the data set: Activation of human STING expressed in human PBMC cells assessed as phosphorylation at (ser366) at 10 uM incubated for 2 hrs and measured by Western blot analysis. The conditions noted are these: filed as activator. In kind it is cell-based. Summed up: (§1)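 Tumor cell lines or human primary cells carrying endogenous STING variants; STING KO cells as control. 10µM for 2 h, then lysed in RIPA with phosphatase and protease inhibitors. 10 μg protein on 10% SDS-PAGE, blotted for pSTING (Ser366), pIRF3 (Ser396), STING, IRF3 and actin, ECL detection.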
Stimulator of interferon genes protein, sequence (Q86WV6 whole entry): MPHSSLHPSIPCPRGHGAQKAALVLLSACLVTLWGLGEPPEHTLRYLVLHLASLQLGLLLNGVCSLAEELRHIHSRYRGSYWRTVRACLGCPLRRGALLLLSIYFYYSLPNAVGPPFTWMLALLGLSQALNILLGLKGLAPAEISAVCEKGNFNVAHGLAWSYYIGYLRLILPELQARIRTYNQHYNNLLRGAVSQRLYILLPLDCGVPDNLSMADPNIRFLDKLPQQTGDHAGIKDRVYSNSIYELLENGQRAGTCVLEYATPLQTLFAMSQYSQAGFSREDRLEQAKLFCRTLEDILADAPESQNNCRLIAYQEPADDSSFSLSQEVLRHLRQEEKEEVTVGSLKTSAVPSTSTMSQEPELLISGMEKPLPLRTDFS

Data set [2] concerns Stimulator of interferon genes protein (Homo sapiens), Q86WV6 [UNDEFINED MUTATION]. Nature of the data set: Activation of human STING R232 in human MDA-MB-468 cells assessed as phosphorylation of IRF3 at (Ser396) at 10 uM incubated for 2 hrs and measured by Western blot analysis. As to conditions: filed as activator. In kind it is cell-based. An outline of the steps: as §1
Stimulator of interferon genes protein (Homo sapiens), Q86WV6 [UNDEFINED MUTATION], sequence (Q86WV6 whole entry, looked up, change not shown): as the sequence (Q86WV6 whole entry) above

A short description of data set [3]: Oral bioavailability in BALB/c mouse at 10 mg/kg measured up to 24 hrs by LC-MS/MS analysis. As to conditions: in vivo. The class given is ADME, organism-based. An outline of the steps: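 Overnight-fasted mice, randomized, n=3 per group, each given a single dose by lateral tail vein (iv) or oral gavage. Blood (50 μl per point, under isoflurane) was taken from the retro-orbital plexus. Sampling was at 2 min–24 h after iv and 5 min–24 h after oral dosing. Plasma was separated at 1500 x g for 15 min at 4 °C, stored at -80 °C, and analysed by LCMS.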

In data set [4] the test system is Stimulator of interferon genes protein (Homo sapiens), Q86WV6 [UNDEFINED MUTATION]. Nature of the data set: Activation of human STING R232 in human dendritic cells assessed as induction of CD86 measured by qt-PCR analysis. In kind it is cell-based. The conditions noted are these: Dendritic cell, filed as activator. Summed up:
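PBMC isolated on Histopaque 1077, ACK-lysed, monocytes purified by MACS. Monocytes at 1 x 10^6 cells/ml in RPMI/10% FBS with 100ng/ml GMCSF and 50ng/ml IL4, 37 °C, 5% CO2, for 24–36 h. Compound added (1% DMSO final) for 6 h. CD86 and CD83 read by qPCR as fold of vehicle-treated cells.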

For data set [5], the system named is HEK293T. Briefly: Induction of STING H232 mutant (unknown origin) expressed in HEK293T cells assessed as increase in luciferase coupled ISG54-ISRE activity incubated for 18 hrs luciferase reporter gene assay. The class given is cell-based. The conditions noted are these: Homo sapiens, filed as activator.
Data set [6] addresses Cytochrome P450 2C9 (Homo sapiens, UniProt P11712). Briefly: Inhibition of CYP2C9 (unknown origin). In kind it is ADME.

Active and inactive are the calls of the source. No cut-off for these calls is given here.

Cytochrome P450 2C9, sequence (P11712 whole entry): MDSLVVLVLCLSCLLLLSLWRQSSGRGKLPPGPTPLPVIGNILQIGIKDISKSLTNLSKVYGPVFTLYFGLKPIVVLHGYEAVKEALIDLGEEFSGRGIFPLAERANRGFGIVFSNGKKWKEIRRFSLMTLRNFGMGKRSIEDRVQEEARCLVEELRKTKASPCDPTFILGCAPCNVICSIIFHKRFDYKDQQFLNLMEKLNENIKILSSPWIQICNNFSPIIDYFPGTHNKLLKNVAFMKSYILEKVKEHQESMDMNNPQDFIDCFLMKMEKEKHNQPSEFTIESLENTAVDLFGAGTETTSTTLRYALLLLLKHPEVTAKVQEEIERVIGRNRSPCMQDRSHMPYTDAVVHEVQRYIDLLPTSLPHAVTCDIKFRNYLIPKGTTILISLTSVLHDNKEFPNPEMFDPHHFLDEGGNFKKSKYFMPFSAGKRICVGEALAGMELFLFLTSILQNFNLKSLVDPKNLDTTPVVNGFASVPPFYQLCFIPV

Regarding `CC1(C)C(=O)N(Cc2c(F)cccc2Cl)c2cc(C(=O)NCc3c(F)cc(F)cc3F)ccc21`, the outcome in data set [1], in data set [2], in data set [4] and in data set [5] was Active. In data set [3], this compound came in with a bioavailability of 86%. The “inhibition (INH)” value in data set [6] is reported as “Not Active”.
